This note sets out measurements from ChEMBL document CHEMBL3612008, “Synthesis and anticancer effects evaluation of 1-alkyl-3-(6-(2-methoxy-3-sulfonylaminopyridin-5-yl)benzo[d]thiazol-2-yl)urea as anticancer agents with low toxicity” (Bioorg Med Chem, 2015).

One data set deals with U-87 MG. Kind of data set: Antiproliferative activity against human U87MG cells incubated for 72 hrs by MTT assay. Type of data set: functional, cell-based, U-87MG ATCC. In short, it runs like this: (§1)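 HCT-116, MCF-7 and U-87 MG grown in DMEM with 10% FBS, 37 °C, 5% CO2; 3000-5000 cells/well preincubated 24 h, then compounds at final 100, 10, 1, 0.1, 0.01 µM for 72 h.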
Background: Formazan colour is commonly taken as a measure of viable cells.

A further data set concerns MCF7. As to the kind of experiment: Antiproliferative activity against human MCF7 cells incubated for 72 hrs by MTT assay. It counts as functional, cell-based. Particulars: MCF7, 72 h. The gist of the method:
as §1

Another data set relates to HCT-116. Kind of data set: Antiproliferative activity against human HCT116 cells incubated for 72 hrs by MTT assay. It counts as functional, cell-based. The conditions noted are these: HCT-116, 72 h. The gist of the method: as §1
A short description of data set [1]: Acute toxicity in mouse dosed orally once daily and observed for 7 days by up and down procedure. Type of data set: organism-based. The conditions noted are these: in vivo, po. In short, it runs like this: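 Male mice, 20.1 ± 1.9 g. Compound dissolved in NMP, then diluted with PEG400 and water (NMP/PEG400/H2O 1:6:3 by volume), given by gavage at 20 ml/kg. Starting dose 10 mg/kg, single mouse per step; dose raised 1.5-fold when the animal behaved normally, continuing until a death occurred.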

A further data set has as its system A549. As to the kind of experiment: Antiproliferative activity against human A549 cells incubated for 72 hrs by MTT assay. Type of data set: functional, cell-based. Particulars: A549, 72 h. The gist of the method: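 A549 in RPMI-1640 with 10% calf serum, 37 °C, 5% CO2; seeded 3000-5000 cells/well, 24 h before exposure to final 100, 10, 1, 0.1, 0.01 µM for 72 h. MTT (5 mg/ml in PBS) added, 4 h at 37 °C; formazan dissolved in DMSO, OD 570 nm. Three experiments in triplicate; IC50 from inhibition ratios.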

The target in a further data set is mTORC1 (Homo sapiens, UniProt P42345). As to the kind of experiment: Inhibition of mTORC1 (unknown origin) incubated for 40 mins by luciferase based ATP depletion assay. Type of data set: protein-complex assay.
For data set [2], the system named is CCRF S-180. As to the kind of experiment: Anticancer activity against mouse S180 cells transplanted in mouse assessed as reduction in tumor weight at 3 mg/kg, po dosed once daily for 8 days. Type of data set: functional. Particulars: CCRF S-180, po, 192 h.
A further data set concerns Mus musculus. Kind of data set: Toxicity in mouse S180 cells transplanted mouse assessed as increase in body weight at 1 to 10 mg/kg, po dosed once daily for 8 days. It counts as organism-based, CCRF S-180. Particulars: in vivo, 192 h. In short, it runs like this: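 S180 flank homograft mice (3×10^6 cells s.c., 8 per group) dosed orally once daily for 8 days at 1.0, 3.0 or 10.0 mg/kg in NMP/PEG400/H2O (1:6:3), solvent-only controls; body weights recorded daily and again at sacrifice on Day 9.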

The target in data set [3] is PI3-kinase p110-alpha/p85-alpha (Homo sapiens, UniProt P42336). Kind of data set: Inhibition of p110alpha/p85alpha (unknown origin) incubated for 40 mins by luciferase based ATP depletion assay. It counts as protein-complex assay.
For data set [4], the target named is PI3-kinase subunit gamma/Phosphoinositide 3-kinase regulatory subunit 5 (Homo sapiens, UniProt P48736). As to the kind of experiment: Inhibition of p110gamma/PIK3R5 (unknown origin) incubated for 40 mins by luciferase based ATP depletion assay. It counts as protein-complex assay.
In data set [5] the test system is CCRF S-180. As to the kind of experiment: Anticancer activity against mouse S180 cells transplanted in mouse assessed as reduction in tumor weight at 10 mg/kg, po dosed once daily for 8 days. Type of data set: functional. The conditions noted are these: CCRF S-180, po, 192 h.
The subject of data set [6] is CCRF S-180. As to the kind of experiment: Anticancer activity against mouse S180 cells transplanted in mouse assessed as reduction in tumor weight at 1 mg/kg, po dosed once daily for 8 days. Type of data set: functional. Particulars: CCRF S-180, po, 192 h.
Data set [7] has as its target PI3-kinase p110-delta/p85-alpha (Homo sapiens, UniProt O00329). As to the kind of experiment: Inhibition of p110delta/p85alpha (unknown origin) incubated for 40 mins by luciferase based ATP depletion assay. Type of data set: protein-complex assay.
The target of the next data set is PI3K p110 beta/p85 alpha (Homo sapiens, UniProt P42338). Kind of data set: Inhibition of p110beta/p85alpha (unknown origin) incubated for 40 mins by luciferase based ATP depletion assay. It counts as protein-complex assay.

A word on the IC50: it is the point on the concentration scale where inhibition reaches its midpoint. Read a low IC50 as greater potency in that assay. One may read the LD50 as the dose expected to kill half of the subjects tested. A word on the inhibition in vivo: it is the change of the read-out against control, counted positive when it falls.

Sequence of PI3K p110 beta/p85 alpha (P27986 whole entry): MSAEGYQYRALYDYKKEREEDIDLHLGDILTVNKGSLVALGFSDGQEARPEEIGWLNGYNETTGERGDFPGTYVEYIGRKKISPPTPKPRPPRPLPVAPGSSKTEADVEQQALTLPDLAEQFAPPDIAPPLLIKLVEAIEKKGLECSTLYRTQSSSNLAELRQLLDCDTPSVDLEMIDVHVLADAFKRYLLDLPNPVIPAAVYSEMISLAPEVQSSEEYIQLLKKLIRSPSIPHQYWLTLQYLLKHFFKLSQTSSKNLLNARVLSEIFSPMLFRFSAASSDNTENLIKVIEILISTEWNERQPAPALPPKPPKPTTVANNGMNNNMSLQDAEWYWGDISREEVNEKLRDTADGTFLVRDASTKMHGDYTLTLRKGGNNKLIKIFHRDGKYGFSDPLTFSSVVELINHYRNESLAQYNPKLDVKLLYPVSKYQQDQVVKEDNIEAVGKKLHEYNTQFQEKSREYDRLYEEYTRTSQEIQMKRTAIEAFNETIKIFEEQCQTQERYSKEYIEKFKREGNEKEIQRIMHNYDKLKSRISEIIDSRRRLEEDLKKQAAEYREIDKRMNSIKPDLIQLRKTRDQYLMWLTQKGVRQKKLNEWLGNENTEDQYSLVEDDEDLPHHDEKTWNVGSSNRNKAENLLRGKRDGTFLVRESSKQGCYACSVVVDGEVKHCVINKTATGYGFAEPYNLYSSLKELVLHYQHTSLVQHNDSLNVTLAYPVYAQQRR
Sequence of PI3K p110 beta/p85 alpha (P42338 whole entry): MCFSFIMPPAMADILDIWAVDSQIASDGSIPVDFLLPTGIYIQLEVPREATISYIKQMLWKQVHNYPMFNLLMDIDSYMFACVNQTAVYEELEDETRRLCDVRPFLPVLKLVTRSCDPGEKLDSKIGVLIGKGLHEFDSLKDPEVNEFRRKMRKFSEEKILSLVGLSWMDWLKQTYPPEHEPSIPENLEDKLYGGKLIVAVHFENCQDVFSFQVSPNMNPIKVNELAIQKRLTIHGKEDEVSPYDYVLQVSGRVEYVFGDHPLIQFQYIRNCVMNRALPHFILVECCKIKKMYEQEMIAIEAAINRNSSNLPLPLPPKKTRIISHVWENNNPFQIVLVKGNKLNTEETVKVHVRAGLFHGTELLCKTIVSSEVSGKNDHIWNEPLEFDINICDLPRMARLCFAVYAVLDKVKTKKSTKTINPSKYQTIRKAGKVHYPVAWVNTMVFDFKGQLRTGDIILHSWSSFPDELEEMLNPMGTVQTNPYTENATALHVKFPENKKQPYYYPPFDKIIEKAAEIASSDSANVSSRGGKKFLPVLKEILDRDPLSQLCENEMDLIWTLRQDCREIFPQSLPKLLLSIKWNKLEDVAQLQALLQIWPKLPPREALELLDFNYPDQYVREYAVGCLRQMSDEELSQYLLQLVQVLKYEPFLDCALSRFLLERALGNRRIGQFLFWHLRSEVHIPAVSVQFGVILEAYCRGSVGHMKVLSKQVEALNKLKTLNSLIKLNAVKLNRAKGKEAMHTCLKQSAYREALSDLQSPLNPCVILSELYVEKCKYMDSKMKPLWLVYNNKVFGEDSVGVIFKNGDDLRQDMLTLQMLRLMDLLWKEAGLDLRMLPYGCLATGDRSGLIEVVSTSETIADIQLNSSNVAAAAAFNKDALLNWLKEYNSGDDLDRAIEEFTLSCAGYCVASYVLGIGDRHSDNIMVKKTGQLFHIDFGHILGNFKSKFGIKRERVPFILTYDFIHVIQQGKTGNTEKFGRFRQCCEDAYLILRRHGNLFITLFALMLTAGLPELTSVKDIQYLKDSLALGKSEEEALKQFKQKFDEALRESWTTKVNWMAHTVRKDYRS
Sequence of PI3-kinase p110-alpha/p85-alpha (P27986 whole entry): as the sequence (P27986 whole entry) above
Sequence of PI3-kinase p110-alpha/p85-alpha (P42336 whole entry): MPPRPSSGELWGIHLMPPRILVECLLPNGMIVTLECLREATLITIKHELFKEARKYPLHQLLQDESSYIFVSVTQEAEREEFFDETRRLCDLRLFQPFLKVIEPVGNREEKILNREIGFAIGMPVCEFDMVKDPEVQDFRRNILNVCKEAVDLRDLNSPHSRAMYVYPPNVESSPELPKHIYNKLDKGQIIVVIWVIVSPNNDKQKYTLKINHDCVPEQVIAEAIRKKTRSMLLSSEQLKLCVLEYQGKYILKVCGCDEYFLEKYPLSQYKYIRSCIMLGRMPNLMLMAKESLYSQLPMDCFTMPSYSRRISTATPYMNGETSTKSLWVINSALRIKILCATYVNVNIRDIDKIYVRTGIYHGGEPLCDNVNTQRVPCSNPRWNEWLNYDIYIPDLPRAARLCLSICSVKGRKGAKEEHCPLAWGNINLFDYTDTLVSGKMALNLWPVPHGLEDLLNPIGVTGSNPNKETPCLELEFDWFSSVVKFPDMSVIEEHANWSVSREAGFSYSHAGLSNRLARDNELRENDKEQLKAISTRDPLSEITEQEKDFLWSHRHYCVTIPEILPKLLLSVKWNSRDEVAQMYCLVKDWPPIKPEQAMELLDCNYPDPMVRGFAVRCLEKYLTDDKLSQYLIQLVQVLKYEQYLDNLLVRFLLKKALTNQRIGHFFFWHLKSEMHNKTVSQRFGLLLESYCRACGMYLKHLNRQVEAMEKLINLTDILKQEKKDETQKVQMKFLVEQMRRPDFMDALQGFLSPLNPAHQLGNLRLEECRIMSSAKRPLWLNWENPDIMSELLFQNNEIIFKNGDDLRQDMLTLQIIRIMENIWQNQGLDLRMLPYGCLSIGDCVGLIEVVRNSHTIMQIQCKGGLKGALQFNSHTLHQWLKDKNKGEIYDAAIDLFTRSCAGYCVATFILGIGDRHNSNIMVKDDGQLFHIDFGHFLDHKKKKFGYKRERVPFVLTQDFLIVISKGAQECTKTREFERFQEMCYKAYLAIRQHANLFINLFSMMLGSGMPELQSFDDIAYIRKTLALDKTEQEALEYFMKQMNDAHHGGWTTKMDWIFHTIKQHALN
Sequence of PI3-kinase p110-delta/p85-alpha (P27986 whole entry): as the sequence (P27986 whole entry) above
Sequence of PI3-kinase p110-delta/p85-alpha (O00329 whole entry): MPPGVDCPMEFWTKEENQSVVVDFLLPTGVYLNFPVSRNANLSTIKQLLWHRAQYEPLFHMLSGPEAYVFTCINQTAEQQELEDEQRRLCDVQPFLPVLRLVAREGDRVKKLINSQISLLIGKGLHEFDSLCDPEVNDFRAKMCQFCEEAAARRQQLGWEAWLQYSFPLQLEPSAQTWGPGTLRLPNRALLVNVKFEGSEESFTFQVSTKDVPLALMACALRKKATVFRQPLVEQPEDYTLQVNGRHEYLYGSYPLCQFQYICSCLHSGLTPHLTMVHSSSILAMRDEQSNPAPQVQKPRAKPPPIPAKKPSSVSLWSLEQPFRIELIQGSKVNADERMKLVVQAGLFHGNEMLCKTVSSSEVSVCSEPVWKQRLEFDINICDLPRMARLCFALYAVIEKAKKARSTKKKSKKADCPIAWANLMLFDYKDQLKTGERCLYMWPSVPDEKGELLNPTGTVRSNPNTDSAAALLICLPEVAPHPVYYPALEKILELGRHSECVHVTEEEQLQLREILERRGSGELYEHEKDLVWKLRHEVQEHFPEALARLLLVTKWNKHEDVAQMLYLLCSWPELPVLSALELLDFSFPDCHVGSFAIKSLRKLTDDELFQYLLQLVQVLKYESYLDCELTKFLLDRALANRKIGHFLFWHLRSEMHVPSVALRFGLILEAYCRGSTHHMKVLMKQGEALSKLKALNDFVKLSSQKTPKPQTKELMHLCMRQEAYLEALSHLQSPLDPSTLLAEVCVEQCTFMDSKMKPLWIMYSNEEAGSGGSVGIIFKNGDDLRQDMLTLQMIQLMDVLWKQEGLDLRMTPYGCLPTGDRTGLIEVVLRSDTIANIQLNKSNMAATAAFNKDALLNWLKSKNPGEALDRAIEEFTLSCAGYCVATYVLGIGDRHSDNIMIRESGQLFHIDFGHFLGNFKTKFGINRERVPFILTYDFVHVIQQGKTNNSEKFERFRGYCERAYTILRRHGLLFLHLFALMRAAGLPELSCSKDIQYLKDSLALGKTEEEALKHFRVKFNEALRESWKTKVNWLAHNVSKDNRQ

In the case of `CC(=O)Nc1nc2ccc(-c3cnc(Cl)c(NS(=O)(=O)c4ccc(F)cc4)c3)cc2s1`, the IC50 in the data set with U-87 MG was 440 nM; with MCF7, 430 nM; with HCT-116, 440 nM; in the data set on A549, 410 nM. In data set [1], this compound registered an LD50 at 168 h of 20 mg/kg.
Regarding `CCCNc1nc2ccc(-c3cnc(Cl)c(NS(=O)(=O)c4ccc(F)cc4)c3)cc2s1`, the IC50 in the data set on HCT-116 was > 20000 nM.
As to `O=S(=O)(Nc1cc(-c2ccc3nc(NC4CC4)sc3c2)cnc1Cl)c1ccc(F)cc1`, it took 5750 nM to reach half-maximal inhibition in the data set with HCT-116 (IC50).
Consider `COc1ncc(-c2ccc3nc(NC4CC4)sc3c2)cc1NS(=O)(=O)c1ccc(F)cc1`, for which the IC50 is 1500 nM in the data set on U-87 MG, 450 nM in the data set with MCF7, 1560 nM in the data set on HCT-116 and 1330 nM with A549.
On to `CCOC(=O)CNc1nc2ccc(-c3cnc(OC)c(NS(=O)(=O)c4ccc(F)cc4)c3)cc2s1`, for which the IC50 in the data set on HCT-116 is > 20000 nM.
Regarding `O=C(Nc1nc2ccc(-c3cnc(Cl)c(NS(=O)(=O)c4ccc(F)cc4)c3)cc2s1)NC1CC1`, the IC50 is 1720 nM in the data set with U-87 MG, 1090 nM in the data set on MCF7, 1750 nM with HCT-116 and 1030 nM with A549.
The like results for `CCN(CC)CCNC(=O)Nc1nc2ccc(-c3cnc(Cl)c(NS(=O)(=O)c4ccc(F)cc4)c3)cc2s1` were, in that order, 1390 nM, 710 nM, 920 nM and 5260 nM.
The like results for `O=C(NCCN1CCOCC1)Nc1nc2ccc(-c3cnc(Cl)c(NS(=O)(=O)c4ccc(F)cc4)c3)cc2s1` were, in that order, 2390 nM, 950 nM, 2960 nM and 6690 nM.
Regarding `CNC(=O)Nc1nc2ccc(-c3cnc(OC)c(NS(=O)(=O)c4ccc(F)cc4)c3)cc2s1`, the IC50 was 1230 nM in the data set with U-87 MG, 1190 nM with MCF7, 870 nM with HCT-116 and 1560 nM with A549. Moreover, in data set [1], the LD50 at 168 h came to 40 mg/kg.
In the case of `COc1ncc(-c2ccc3nc(NC(=O)NC4CC4)sc3c2)cc1NS(=O)(=O)c1ccc(F)cc1`, the IC50 in the data set with U-87 MG turned out to be 520 nM; in the data set on MCF7, 1190 nM; with HCT-116, 470 nM; with A549, 900 nM.
Take `CCN(CC)CCNC(=O)Nc1nc2ccc(-c3cnc(OC)c(NS(=O)(=O)c4ccc(F)cc4)c3)cc2s1`: the IC50 at mTORC1 was found to be 78 nM; with U-87 MG, 390 nM; in the data set with MCF7, 320 nM; in the data set with HCT-116, 300 nM; in [3], 13 nM; in data set [4], 11 nM. Moreover, the IC50 in the data set with A549 turned out to be 450 nM; in data set [7], 148 nM; against PI3K p110 beta/p85 alpha, 90 nM. In addition, in the data set on CCRF S-180 [2], the inhibition in vivo at 3 mg/kg turned out to be 44.3%. In addition, the Activity entry in the data set on Mus musculus is listed as “Non-toxic”. For the same compound, in data set [1], the LD50 at 168 h was found to be 320 mg/kg. Further, the inhibition in vivo at 10 mg/kg with CCRF S-180 [5] came to 56.2%. Moreover, the inhibition in vivo at 1 mg/kg in the data set with CCRF S-180 [6] was determined as 27.2%.
With `COc1ncc(-c2ccc3nc(NC(=O)NCCN4CCOCC4)sc3c2)cc1NS(=O)(=O)c1ccc(F)cc1`, the IC50 with U-87 MG amounted to 490 nM; with MCF7, 750 nM; in the data set on HCT-116 it was 520 nM; in the data set with A549 it was 430 nM.
For the compound `COc1ncc(-c2ccc3nc(NC(=O)NCCN4CCCC4)sc3c2)cc1NS(=O)(=O)c1ccc(F)cc1`, the IC50 came out at 360 nM in the data set with U-87 MG, 410 nM in the data set on MCF7, 310 nM with HCT-116 and 300 nM in the data set on A549. This compound yielded an LD50 at 168 h in data set [1] of 300 mg/kg.
Regarding `COc1ncc(-c2ccc3nc(NC(=O)NCCN4CCCCC4)sc3c2)cc1NS(=O)(=O)c1ccc(F)cc1`, the IC50 with U-87 MG amounted to 750 nM; in the data set with MCF7, 450 nM; with HCT-116 it was 610 nM; in the data set with A549, 330 nM.
In the case of `COc1ncc(-c2ccc3nc(NC(=O)NCCN4CCN(C)CC4)sc3c2)cc1NS(=O)(=O)c1ccc(F)cc1`, the IC50 was found to be 440 nM in the data set on U-87 MG, 470 nM in the data set on MCF7, 540 nM in the data set with HCT-116 and 550 nM in the data set with A549. The LD50 at 168 h in data set [1] was 300 mg/kg.
On to `COc1ncc(-c2ccc3nc(NC(=O)NCCN(C)C)sc3c2)cc1NS(=O)(=O)c1ccc(F)cc1`, for which the IC50 stood at 1020 nM in the data set with U-87 MG, 500 nM in the data set on MCF7, 240 nM in the data set on HCT-116 and 470 nM in the data set on A549.
The matching figures for `CCN(CC)CCNC(=O)Nc1nc2ccc(-c3cnc(OC)c(NS(=O)(=O)c4ccc(C)cc4)c3)cc2s1`: 360 nM, 170 nM, 180 nM and 310 nM.
The like results for `COc1ccc(-c2ccc3nc(NC(=O)NCCN4CCOCC4)sc3c2)cn1` were, in that order, 7230 nM, > 20000 nM, > 20000 nM and 5160 nM.
In the case of `COc1ncc(-c2ccc3nc(NC(=O)NCCN4CCOCC4)sc3c2)cc1C#N`, the IC50 was determined as 8380 nM in the data set with U-87 MG, 2300 nM in the data set with MCF7, 4550 nM in the data set with HCT-116 and 4710 nM in the data set with A549.
The like results for `COc1ncc(-c2ccc3nc(NC(=O)NCCN4CCOCC4)sc3c2)cc1NS(=O)(=O)C1CC1` were, in that order, 1670 nM, 1800 nM, 640 nM and 1920 nM.
The matching figures for `COc1ncc(-c2ccc3nc(NC(=O)NCCN4CCOCC4)sc3c2)cc1NS(=O)(=O)c1ccc(Cl)cc1`: 1050 nM, 650 nM, 540 nM and 530 nM.
The matching figures for `COc1ncc(-c2ccc3nc(NC(=O)NCCN4CCOCC4)sc3c2)cc1NS(=O)(=O)c1ccc(C)cc1`: 520 nM, 210 nM, 570 nM and 380 nM.
As to `COc1ncc(-c2ccc3nc(NC(=O)NCCN4CCOCC4)sc3n2)cc1NS(=O)(=O)c1ccc(F)cc1`, the IC50 in the data set with U-87 MG stood at 480 nM; with MCF7 it was 260 nM; with HCT-116 it was 250 nM; in the data set with A549 it was 490 nM.
Take `Cn1c(=O)n(-c2ccc(C(C)(C)C#N)cc2)c2c3cc(-c4cnc5ccccc5c4)ccc3ncc21` [DACTOLISIB]: the IC50 came out at 1410 nM in the data set with U-87 MG, 480 nM in the data set on MCF7 and 760 nM in the data set with A549.
